We go through two molecules from article PMC3056322 (Journal of the American Chemical Society, 2010).

Non-standard residues stand in square brackets, D forms with d. Residues, ends and D or L forms follow the SMILES beside them. pS = N[C@@H](COP(=O)(O)O)C(=O)O

Experiment [1] has as its target T1, Pin1-PPIase (truncated human Pin1 construct omitting the WW domain) (Homo sapiens, UniProt Q13526). The experiment is described as follows: 15N–1H chemical shift perturbation ligand titration. Format: binding. The gist of the method:
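Pin1-PPIase was titrated with the test compound, and the protein's amide 15N–1H chemical shift perturbations were followed. Kd was obtained by fitting the resulting binding isotherms.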

Experiment [2] deals with T1, Pin1-PPIase (truncated human Pin1 construct omitting the WW domain). Briefly: 2-D 1H–1H EXSY of cis–trans isomerization with Pin1-PPIase. The note with it: 1H–1H EXSY of attached P4 Hδ protons. The format is biochemical. In outline: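 2-D 1H–1H EXSY was run on an acetylated, amidated phospho-Ser-Pro pentapeptide substrate with Pin1-PPIase. Enzyme levels relative to ligand were raised up to 20%. Cis–trans exchange rate and cis population were taken from the EXSY data.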

For experiment [3] the target is unchanged. Briefly: Natural abundance 13C CPMG relaxation dispersion of ligand with Pin1-PPIase. Format: binding.
For experiment [4], the target named is T2, trans-locked alkene isostere inhibitor (also: pSer-Pro amide replaced by (E)CH=C alkene isostere).
T2 chain: Ac-FF[pS]PR-NH2
The experiment is described as follows: NMR chemical shift titration.

Experiment [5] has as its target T3, FFpSPR substrate phosphopeptide (SMILES CC(=O)N[C@@H](Cc1ccccc1)C(=O)N[C@@H](Cc1ccccc1)C(=O)N[C@@H](COP(=O)(O)O)C(=O)N1CCC[C@H]1C(=O)N[C@@H](CCCNC(=N)N)C(N)=O).
T3 chain: Ac-FF[pS]PR-NH2
The experiment is described as follows: NMR chemical shift titration.

The target of experiment [6] is T4, cis-locked alkene isostere inhibitor (also: pSer-Pro amide replaced by (Z)CH=C alkene isostere).
T4 chain: Ac-FF[pS]PR-NH2
The experiment is described as follows: NMR chemical shift titration.

Setting [7] is: side-chain P4-Cδ, 1% Pin1-PPIase, two-state fit.

T1 sequence (Q13526 50-163 limits assumed): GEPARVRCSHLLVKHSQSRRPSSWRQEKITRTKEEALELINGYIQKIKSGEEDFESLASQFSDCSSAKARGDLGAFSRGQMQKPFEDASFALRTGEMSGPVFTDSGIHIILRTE

Take `CC(=O)N[C@@H](Cc1ccccc1)C(=O)N[C@@H](Cc1ccccc1)C(=O)N[C@@H](COP(=O)(O)O)C(=O)N1CCC[C@H]1C(=O)N[C@@H](CCCNC(=N)N)C(N)=O` [FFpSPR, Ac-Phe-Phe-pSer-Pro-Arg-NH2] (Ac-FF[pS]PR-NH2): the Kd (as a rule, the equilibrium constant for the complex coming apart) in experiment [1] was 203 ± 46 µM. The same molecule showed a pCIS in experiment [2] (cis population) of 12 ± 2%. In addition, the “kex,CIS/TRANS” value in experiment [2] (cis–trans isomerization) came to 87 ± 4 s⁻¹. Besides, the kex in experiment [3] (P4-Cα and F1-Cα, 1% Pin1-PPIase) was in the range of 200 to 800 s⁻¹. Also, the “C-terminal R5-Cα dispersion” value in experiment [3] (R5-Cα, 1% Pin1-PPIase) is given as “strong dispersion”. Moreover, in experiment [3] (setting [7]), the kex was 85 ± 9 s⁻¹ and the pminor is on record as 17 ± 4%. Also, the “13C dispersion at lower temperature” value in experiment [3] (with Pin1-PPIase, lower temperature) was “decrease in FFpSPR dispersion”.

B1: Pin1 PPIase domain (protein)
chain: PARVRCSHLLVKHSQSRRPSSWRQEKITRTKEEALELINGYIQKIKSGEEDFESLASQFSDCSSAKARGDLGAFSRGQMQKPFEDASFALRTGEMSGPVFTDSGIHIILRTE
Turning to B1, the equilibrium dissociation constant (Kd) in experiment [4] came out at 78 µM; in experiment [5], 203 µM; in experiment [6] it was 7 µM.
